The source made the active and inactive calls. The calls are words filed in the database; no cut-off is given here.
Legend:
Plasmodium falciparum [1] = assay: Antimalarial activity against chloroquine-resistant Plasmodium falciparum K1 infected in RBC by [3H]hypoxanthine incorporation assay in presence of 0.5 % albumax; type: functional, organism-based
Plasmodium falciparum [2] = assay: Antimalarial activity against chloroquine-resistant Plasmodium falciparum K1 infected in RBC by [3H]hypoxanthine incorporation assay in presence of 50 % serum; type: functional, organism-based
Plasmodium falciparum [3] = assay: Antimalarial activity against chloroquine-sensitive Plasmodium falciparum NF54 infected in RBC after 72 hrs by [3H]hypoxanthine incorporation assay in presence of 0.5 % albumax; type: functional, organism-based
Plasmodium falciparum [4] = assay: Antimalarial activity against chloroquine-sensitive Plasmodium falciparum NF54 infected in RBC after 72 hrs by [3H]hypoxanthine incorporation assay in presence of 50 % serum; type: functional, organism-based
Plasmodium falciparum [5] = assay: Antimalarial activity against chloroquine-sensitive Plasmodium falciparum NF54 infected in RBC after 24 hrs by [3H]hypoxanthine incorporation assay in presence of 0.5 % albumax; type: functional, organism-based
Plasmodium falciparum [6] = assay: Antimalarial activity against chloroquine-sensitive Plasmodium falciparum NF54 infected in RBC after 48 hrs by [3H]hypoxanthine incorporation assay in presence of 0.5 % albumax; type: functional, organism-based
Plasmodium berghei [7] = assay: Antimalarial activity against GFP-transfected Plasmodium berghei ANKA in mouse blood assessed as inhibition of schizont maturation compound incubated for 16 hrs followed by 8 hrs of [3H]hypoxanthine incorporation; type: functional, organism-based
Plasmodium berghei [8] = assay: Antimalarial activity against GFP-transfected Plasmodium berghei ANKA in mouse blood assessed as inhibition of schizont maturation after 72 hrs by [3H]hypoxanthine incorporation assay; type: functional, organism-based
Plasmodium berghei [9] = assay: Antimalarial activity against GFP-transfected Plasmodium berghei ANKA in mouse blood assessed as inhibition of schizont maturation after 48 hrs by [3H]hypoxanthine incorporation assay relative to control; type: functional, organism-based
[10] = Metabolic stability in mouse liver microsomes; type: ADME, Microsome; details: read-out: Stability
Summary of the method: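 In vitro metabolic stability was measured with a mouse liver microsomal preparation and expressed as intrinsic clearance in µl/(min mg).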

IC50 (Plasmodium falciparum [3]) [nM]	IC50 (Plasmodium falciparum [4]) [nM]	IC50 (Plasmodium falciparum [5]) [nM]	IC50 (Plasmodium falciparum [6]) [nM]	IC50 (Plasmodium berghei [7]) [nM]	microsomal CLint [10] [µL/min/mg]	Structure (SMILES)	IC50 (Plasmodium falciparum [1]) [nM]	IC50 (Plasmodium falciparum [2]) [nM]	Activity (Plasmodium berghei [8])	Activity (Plasmodium berghei [9])
333	167	408	314			CCN(CC)Cc1cc(CNC[C@@H](O)[C@H](Cc2ccccc2)NC(=O)c2ccc(N3CCN(C)CC3)cc2)ccc1O				
1.6	6.5	> 500		> 500	> 1250	CCCN(CCC)C(=O)c1ccc(C(=O)N[C@@H](Cc2ccccc2)[C@H](O)CN[C@H](C)c2ccccc2)cc1				
118	334	151	83	> 500		CCCN(CCC)Cc1cc(C(=O)N[C@@H](Cc2ccccc2)[C@H](O)CN[C@H](C)c2ccccc2)ccc1O				
> 500	295	> 500	> 500			CN1CCN(c2ccc(C(=O)N[C@@H](Cc3ccccc3)[C@H](O)CNCc3ccc(O)c(CN4CCCC4)c3)cc2)CC1				
4.9	5.9	235	< 7.8	> 500		C[C@@H](NC[C@@H](O)[C@H](Cc1ccccc1)NC(=O)c1cccc(O)c1CN1CCCCC1)c1ccccc1				
357	> 500	380	305			CCN(CC)Cc1cc(C(=O)N[C@@H](Cc2ccccc2)[C@H](O)CN[C@H](C)c2ccccc2)ccc1O				
8.3	3.6	133	< 7.8			CCN(CC)Cc1cc(Nc2ccc(C(=O)N[C@@H](Cc3ccccc3)[C@H](O)CN[C@H](C)c3ccccc3)cc2)ccc1O				
0.9	1.3	> 500		> 500	860	C[C@@H](NC[C@@H](O)[C@H](Cc1ccccc1)NC(=O)c1ccc(C(=O)N2CCCCC2)cc1)c1ccccc1				
0.6	< 0.6	> 500		> 500	75	C[C@@H](NC[C@@H](O)[C@H](Cc1ccccc1)NC(=O)c1ccc(C(=O)N2CCN(C)CC2)cc1)c1ccccc1				
98	138				908	C[C@@H](NC[C@@H](O)[C@H](Cc1ccccc1)NC(=O)c1cccc(S(=O)(=O)N2CCN(C)CC2)c1)c1ccccc1				
89	62	90	75			CCCN(CCC)Cc1cc(C(C)NC[C@@H](O)[C@H](Cc2ccccc2)NC(=O)c2ccc(N3CCN(C)CC3)cc2)ccc1O (stereo not given in full)				
< 7.8	9	65	15			CCN(CC)Cc1ccc(Nc2ccc(C(=O)N[C@@H](Cc3ccccc3)[C@H](O)CN[C@H](C)c3ccccc3)cc2)cc1O				
3.6	3.3	25	< 7.8	172	415	C[C@@H](NC[C@@H](O)[C@H](Cc1ccccc1)NC(=O)c1ccc(Nc2ccc(CN3CCCCC3)c(O)c2)cc1)c1ccccc1				
2	10	> 500	< 3.1	> 500	> 1250	CCCN(CCC)C(=O)c1cccc(C(=O)N[C@@H](Cc2ccccc2)[C@H](O)CN[C@H](C)c2ccccc2)c1				

The next lines start with the compound.

Structure (SMILES)	IC50 (Plasmodium falciparum [3]) [nM]	IC50 (Plasmodium falciparum [4]) [nM]	IC50 (Plasmodium falciparum [5]) [nM]	IC50 (Plasmodium falciparum [6]) [nM]	IC50 (Plasmodium berghei [7]) [nM]	microsomal CLint [10] [µL/min/mg]	IC50 (Plasmodium falciparum [1]) [nM]	IC50 (Plasmodium falciparum [2]) [nM]	Activity (Plasmodium berghei [8])	Activity (Plasmodium berghei [9])
CCN(CC)Cc1cc(Nc2cccc(C(=O)N[C@@H](Cc3ccccc3)[C@H](O)CNC3CCCC3)c2)ccc1O	23	67					30	127		
CCCN(CCC)Cc1cc(Nc2ccc(C(=O)N[C@@H](Cc3ccccc3)[C@H](O)CN[C@H](C)c3ccccc3)cc2)ccc1O	9.4	13	77	11			11	< 7.8		
CCCN(CCC)Cc1cc(CNC[C@@H](O)[C@H](Cc2ccccc2)NC(=O)c2ccc(Nc3ccnc(C)c3)cc2)ccc1O	158	80					149	93		
C[C@@H](NC[C@@H](O)[C@H](Cc1ccccc1)NC(=O)c1ccc(Nc2ccncc2)cc1)c1ccccc1	20	36	169	26	307	112	27	48	Active	Active
C[C@@H](NC[C@@H](O)[C@H](Cc1ccccc1)NC(=O)c1ccc(CN2CCCCC2)c(O)c1)c1ccccc1	4.9	5.9					< 7.8	7.8		
CCCN(CCC)Cc1cc(C2CCC(NC[C@@H](O)[C@H](Cc3ccccc3)NC(=O)c3ccc(N4CCN(C)CC4)cc3)CC2)ccc1O (stereo not given in full)	19		20	19	143	74				
C[C@@H](NC[C@@H](O)[C@H](Cc1ccccc1)NC(=O)c1ccc(Nc2ccc(O)c(CN3CCCC3)c2)cc1)c1ccccc1	17	4.9	174	< 7.8			< 7.8	< 7.8		
C[C@@H](NC[C@@H](O)[C@H](Cc1ccccc1)NC(=O)c1ccc(N2CCN(C)CC2)cc1)c1ccccc1	8.7	8.5	> 500		> 500	80	19	32		
Cc1cc(Nc2ccc(C(=O)N[C@@H](Cc3ccccc3)[C@H](O)CN[C@H](C)c3ccccc3)cc2)cc(C)n1	8.7	23	198	11	329		9	20	Active	Active
CN1CCN(c2ccc(C(=O)N[C@@H](Cc3ccccc3)[C@H](O)CNCc3ccc(O)c(CN4CCCCC4)c3)cc2)CC1	120	57	158	102			36	28		
CCCN(CCC)C(=O)c1cccc(C(=O)N[C@@H](Cc2ccccc2)[C@H](O)CNC2CCCC2)c1	7.1						12	36		
C[C@@H](NC[C@@H](O)[C@H](Cc1ccccc1)NC(=O)c1ccc(N(C)c2ccncc2)cc1)c1ccccc1	21	35	249	27	> 500	180	38	42	Active	Active
C[C@@H](NC[C@@H](O)[C@H](Cc1ccccc1)NC(=O)c1ccc(NC2CCN(C)CC2)cc1)c1ccccc1	4	12	> 500	< 7.8		76	7	16		
CCN(CC)Cc1cc(Nc2ccc(C(=O)N[C@@H](Cc3ccccc3)[C@H](O)CNC3CCCC3)cc2)ccc1O	78	51					54	44		
C[C@@H](NC[C@@H](O)[C@H](Cc1ccccc1)NC(=O)c1ccc(N(C)C2CCN(C)CC2)cc1)c1ccccc1	4.4	14	> 500	< 7.8		71	7.1			

From ChEMBL document CHEMBL2331413, “Novel in vivo active anti-malarials based on a hydroxy-ethyl-amine scaffold” (Bioorg Med Chem Lett, 2013)
